In article PMC6001286 (Advanced biosystems, 2017):
Starred links: 1 amine or outer side, 2 acyl side, 3 side chain; linkers in the order of their positions; H or OH if unused. Positions of bridges follow the written chain, without caps; N, C: chain ends. Non-standard residues stand in square brackets, D forms with d. Primed or numbered codes have the meaning given here. *: point of attachment. PEG2′ = PEG2 (Ebes) spacer between FITC and the peptide N-terminus, O=C(CCC(=O)[*:2])NCCOCCOCCN[*:1]; FITC = O=C1OC2(c3ccc(O)cc3Oc3cc(O)ccc32)c2ccc(NC(=S)*)cc21; Phe(3,5-F2) = N[C@@H](Cc1cc(F)cc(F)c1)C(=O)O; Hyp = O=C(O)[C@@H]1C[C@@H](O)CN1

Key:
Jurkat tumor cells = assay: flow cytometry binding to Jurkat cells; assay type: cell-based, human; conditions: α4β1-expressing; data not shown
How it was run: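 Jurkat cells were grown in RPMI 1640 with 10% FBS and penicillin/streptomycin (37°C, 5% CO2). Cells were incubated 30 min in 3% FBS/PBS with FITC-PEG-labeled peptide or scrambled analogue at 1 μM; anti-α3-FITC was used at 1 μg per million cells. Cells were washed thrice and resuspended in 3% FBS with 1% sodium azide. Three replicates, ≥10,000 gated cells each.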

[1] = on-bead flow cytometry binding to healthy plasma exosomes; parameters: species or system human; conditions: exosomes isolated by ultracentrifugation
How it was run: (§1)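 Exosomes were isolated by ultracentrifugation: Jurkat EV-depleted culture supernatant, or whole plasma from three healthy donors. Spins were 300 × g, 2,000 × g and 10,000 × g, then twice 100,000 × g for 2 hr at 4°C. Exosomes (10 μg protein) were labeled overnight with FITC-PEG peptide or scrambled analogue (1 μL of 5 mM). Free peptide was removed by 3000 Da spin column. Samples were adsorbed to 3.9 μm aldehyde/sulfate latex beads for flow cytometry. Triplicates, ≥10,000 beads each.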

[2] = on-bead flow cytometry binding to Jurkat exosomes; parameters: species or system human; conditions: α4β1-expressing, data not shown
How it was run: as §1

Row | Substance | binding to Jurkat cells (Jurkat tumor cells) | binding to healthy human plasma exosomes [1] | binding to Jurkat exosomes [2]
1 | scr-LXY30-Fl: scr-LXY30 labeled with fluorescein isothiocyanate dye via PEG2 spacer at the peptide N-terminus ({FITC-PEG2′}-[dC]G[dD][Hyp][Phe(3,5-F2)]GN[dC]R-NH2; disulfide 1-8) | minimal extent | did not exhibit significant binding | minimal extent
2 | [cGd-Hyp-Phe(3,5-diF)-G-NcR] (disulfide) [scr-LXY30] |  | limited binding | 
